TRPC4 PAM: allosterically enhances the mouse TRPC4 cation channel; HEK293 TRPC4beta/mu-opioid, DAMGO EC20, Fluo-4 Ca2+ flux; active compounds read high; B-score at 10 µM; 310,000 tested, 0.42% active; AID 2227; Q9QUQ5;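 active = B-score of calcium response area above 5 SD of library B-scores, with initial fluorescence ratio within 5 SD of library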
Target sequence (Q9QUQ5 whole entry, looked up): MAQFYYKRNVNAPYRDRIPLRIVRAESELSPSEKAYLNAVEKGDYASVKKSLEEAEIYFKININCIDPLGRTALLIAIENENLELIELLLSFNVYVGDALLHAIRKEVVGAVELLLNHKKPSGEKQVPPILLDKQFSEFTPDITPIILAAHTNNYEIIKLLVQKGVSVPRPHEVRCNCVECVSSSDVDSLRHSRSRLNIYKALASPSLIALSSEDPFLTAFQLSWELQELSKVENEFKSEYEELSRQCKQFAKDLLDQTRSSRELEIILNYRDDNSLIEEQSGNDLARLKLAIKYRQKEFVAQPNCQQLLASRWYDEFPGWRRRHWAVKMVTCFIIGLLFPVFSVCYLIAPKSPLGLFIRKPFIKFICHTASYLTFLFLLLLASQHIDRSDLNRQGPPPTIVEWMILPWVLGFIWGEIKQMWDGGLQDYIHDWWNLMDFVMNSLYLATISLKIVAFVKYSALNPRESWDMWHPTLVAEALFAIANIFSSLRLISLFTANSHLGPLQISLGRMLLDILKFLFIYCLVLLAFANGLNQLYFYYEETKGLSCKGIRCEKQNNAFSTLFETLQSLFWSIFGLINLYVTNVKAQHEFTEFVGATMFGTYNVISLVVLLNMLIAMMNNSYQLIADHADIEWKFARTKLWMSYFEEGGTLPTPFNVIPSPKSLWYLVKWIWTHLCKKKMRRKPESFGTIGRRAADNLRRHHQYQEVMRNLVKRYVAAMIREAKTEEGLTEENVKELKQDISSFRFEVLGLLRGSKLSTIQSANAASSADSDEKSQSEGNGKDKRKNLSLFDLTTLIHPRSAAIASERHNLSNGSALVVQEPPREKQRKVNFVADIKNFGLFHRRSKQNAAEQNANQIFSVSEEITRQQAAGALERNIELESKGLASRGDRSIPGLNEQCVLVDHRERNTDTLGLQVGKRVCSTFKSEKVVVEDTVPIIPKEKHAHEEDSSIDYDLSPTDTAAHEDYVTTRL
TRPC6 act: mouse TRPC6 channel activation. Q61143. HEK293-TRPC6 membrane potential dye fluorescence; active compounds read high. B-score at 10 µM. 310,000 tested, 0.13% active;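 active = B-score of the integrated fluorescence ratio above library mean plus 3 SD, and starting fluorescence ratio within library mean plus 5 SD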;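 note: higher score means more depolarization so channel activation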
TRPC4 act: opens the mouse TRPC4 cation channel; 310,000 tested, 0.49% active; HEK293 TRPC4beta/mu-opioid, Fluo4 calcium fluorescence; active compounds read high; B-score at 10 µM;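 active = B-score above 5 SD of library B-scores, and initial fluorescence ratio not above library mean plus 5 SD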;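 note: positive B-score marks a calcium rise read as TRPC4 activation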
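Technique: kinetic Fluo4 calcium fluorescence; Test system: TRPC4beta and mu-opioid receptor HEK293 stable cells; Measure: B-scored integrated calcium fluorescence ratio; Benchmarks: low control buffer alone, high control maximal DAMGO; Schedule: 45 min room-temperature Fluo4 loading, 110 s read.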
Platelet DG rel: modulates dense granule release in human platelets; human platelet-rich plasma, SFLLRN dense granule ATP release, luminescence; inhibition, %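 (compounds screened at 7.5 µM in platelet-rich plasma)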; 300,000 tested, 0.22% active;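 active = mean replicate score, as percent of positive control, at or above 50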
TRPC6 inh: mouse TRPC6 channel inhibition; Q61143; HEK293-TRPC6, membrane potential dye, ACh-evoked depolarization; active compounds read low; B-score at 10 µM; 310,000 tested, 1.1% active;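 active = B-score under library mean minus 3 SD, initial fluorescence not abnormally high, positive integrated signal ratio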;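 note: B-score derived from integrated fluorescence ratio over the kinetic read; more negative B-score means stronger inhibition of depolarization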
TRPC4 inh: TRPC4 (mouse) channel inhibition; Q9QUQ5; B-score at 10 µM; 300,000 tested, 0.39% active; HEK293 TRPC4beta/mu-opioid, DAMGO-evoked Fluo4 calcium flux; active compounds read low;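 active = B-score over 3 SD under the library average, no early fluorescence shift, positive overall ratio signal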
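Assay system: TRPC4beta/mu-opioid receptor HEK293 cell line; compound dosing: single concentration per test compound; detection: Fluo4 Ca2+ flux fluorescence; evaluation: per-well B score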
A number is an active result; . = inactive; / = no result given. In the library only some 2.5% were active in any assay of this set; here they are far more common.

SMILES	TRPC4 PAM	TRPC6 act	TRPC4 act	Platelet DG rel	TRPC6 inh	TRPC4 inh
COc1ccc(/C=C2\CCCC3C2=NN(C(=O)CSc2n[nH]c(N)n2)C3c2ccc(OC)cc2)cc1 (configuration not stated)	12	.	.	.	.	.
O=C(N=C1SC2CS(=O)(=O)CC2N1c1cccc(Cl)c1Cl)C1CCCO1 (configuration not stated)	.	.	.	.	.	.
COc1ccc(/C=N/n2c(SC)nnc2-c2ccccc2)cc1C	34	.	.	.	.	.
Cc1nc2nc3c(cn2n1)C(=O)CCC3	.	.	.	.	.	.
CCCCNC(=O)c1onc(CSc2cccc(C)c2)c1C(=O)O	.	.	.	.	.	.
CCn1c(NCc2c[nH]c3ccccc23)nc2ccccc21	.	.	.	.	.	-8
S=C(NCCc1ccccc1)NCC(c1ccco1)N1CCCCC1 (configuration not stated)	.	.	60	.	.	.
O=C(NC(=O)c1ccccc1)Nc1ccccn1	.	.	.	81.6	.	.
O=C(N/N=C/c1ccco1)C1COc2ccccc2O1 (configuration not stated)	.	.	111	.	.	.
COc1ccccc1C(=O)COC(=O)c1nc(Cl)ccc1Cl	.	.	.	.	.	.
Clc1cccc(Cl)c1/C=C/c1nc2ccccc2[nH]1	.	.	.	.	.	.
COc1cccc(C(=O)Oc2ccc(/C=N/Nc3ccc(C(=O)O)cc3)cc2OC)c1	.	.	.	.	.	.
Cc1ccc(/C=N/NC(=O)C2COc3ccccc3O2)s1 (configuration not stated)	76	.	.	.	.	.
O=C(c1cccc(S(=O)(=O)N2CCCC2)c1)N1CCN(c2ccccc2)CC1	.	.	.	.	.	/
CN(C)C(=O)[C@H]1C[C@H]1[C@@H](O)[C@H](CO)NC(=O)[C@H](Cc1ccccc1)NC(=O)OC(C)(C)C	.	.	.	.	.	.
Cc1ccc([N+](=O)[O-])cc1NC(=O)CSc1nncn1-c1ccccn1	.	.	.	.	.	.
CCn1c(NCc2ccccn2)nc2ccccc21	.	.	71	.	.	.
CCN(CC)CCCNC(=S)N1CCN(c2nc3ccccc3n2CC)CC1	15	.	.	.	.	.
NC(=S)N/N=C/c1ccc(-c2cc(Cl)c(Cl)cc2Cl)o1	.	.	.	.	.	.
O=C(CCc1ccccc1)Nc1ccc(S(=O)(=O)Nc2nccs2)cc1	.	.	.	.	.	.
O=C(NCCSc1c[nH]c2ccccc12)c1c(F)cccc1F	.	.	.	74.5	.	.
O=C(c1cccs1)N1CCN(c2cc(Cl)ccc2Cl)CC1	.	.	.	.	.	.
Cc1cc(NC(=O)c2ccc(F)c(S(=O)(=O)N3CCCCC3)c2)no1	.	.	.	.	.	.
O=C(NCc1nc2ccccc2[nH]1)C1=C[C@H](c2coc3ccccc3c2=O)C[C@H](OCCCCO)O1	.	.	.	.	.	.
Nc1nnnn1/N=C/c1cccc(OCc2ccccc2Cl)c1	.	.	.	.	.	.
SMILES	TRPC4 PAM	TRPC6 act	TRPC4 act	Platelet DG rel	TRPC6 inh	TRPC4 inh
COc1ccc(CN2C(=O)[C@H]3Cc4c([nH]c5ccccc45)C(C)(C)N3C2=O)cc1	.	.	.	.	.	.
O=[N+]([O-])c1ccc(SCCc2ccccn2)cc1	14	.	.	.	.	.
OCCN(CCCn1c(-c2ccncc2)nc2ccccc21)c1nc(CN2CCCCC2)cs1	.	.	.	.	.	.
CCCOc1ccc(CCCN=C(N)N)cc1Cl	.	.	53	.	.	.
CCCN1Cc2cccc(C(=O)N3CCN(c4cc(Cl)ccc4C)CC3)c2C1=O	15	.	.	.	.	.
COc1ccccc1N1CCN(C(=O)c2sc3nc(C)nc(N4CCN(c5ccccn5)CC4)c3c2C)CC1	.	.	.	.	.	-7
COc1cccc(C(c2nnnn2CCc2ccccc2)N2CCN(c3ccccc3)CC2)c1OC (configuration not stated)	.	.	.	.	.	.
c1ccc2nc(-c3ccc(N4CCOCC4)cc3)ccc2c1	.	.	.	57	.	.
CC(C)Cc1cc(CN2CCCC(CO)(Cc3cccc(Cl)c3)C2)[nH]n1 (configuration not stated)	.	.	.	.	.	-10
O=C(Nc1ccc(Cl)cc1)N1CCC(c2nc(-c3ccc(F)cc3)no2)CC1	.	.	.	.	.	.
COc1cccc(OCc2cc(/C=N/Nc3ccc(C(=O)O)cc3)ccc2OC)c1	.	.	.	65.2	.	.
O=c1c2ccccc2[nH]c(=S)n1CCN1CCCC1	.	.	.	.	.	.
COc1ccc(-c2cc3ccc(O)cc3oc2=O)cc1OC	.	.	.	71	.	.
CNc1nc(N2CCc3ccccc32)ncc1F	47	.	.	.	.	.
CC1C(=O)N(Cc2ccccc2F)c2ccccc2N1C(=O)c1c(F)cccc1F (configuration not stated)	10	.	.	.	.	.
Cc1ccc(Nc2c(-c3ccccc3)nc3cnccn23)cc1	.	.	.	.	.	.
CC12CCC(c3n[nH]c(=S)nc31)C2(C)C (configuration not stated)	.	.	.	.	.	.
Cc1cc(N2CCN(c3cccc(C(F)(F)F)c3)CC2)n2ncnc2n1	.	.	.	.	.	.
CC(C)(C)c1ccc(NC(=O)Cn2cnc3cc([N+](=O)[O-])ccc3c2=O)cc1	.	.	.	.	.	.
CC(=O)CC1=NC(C)(C)Cc2ccccc21	.	.	.	.	.	.
CCOC(=O)/C(=C\c1ccc(Cl)cc1)c1nc2sc(C)c(C)c2c(=O)[nH]1	11	.	.	.	.	.
CCCCN(CC)CCNC(=O)c1ccc2c(Cl)c3c(nc2c1)CCC3	12	.	132	.	.	.
CCN(CC)c1ccc(NC(=O)CCS(=O)(=O)c2ccc(Br)cc2)c(C)c1	.	.	.	/	.	.
CC(C)(C)n1nc(-c2ccc(Cl)cc2)c2c(N)ncnc21	.	.	.	71.5	.	.
Clc1ccc(CN2C3=NCCCN3c3ccccc32)cc1Cl	.	.	.	.	.	-6

Assay outcomes: PubChem BioAssay, several laboratories
